Measured values: ChEMBL document CHEMBL5724801, “EUbOPEN Chemogenomics Library - Multiplex” (2024)
Where “and” joins values, the source holds several entries; their conditions need not be identical. Equal values may be shown once.

Test system: HEK-293T
Experiment: Multiplex assay against HEK293T
Format: toxicity, cell-based
Conditions: human
Summary of the method: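 Values for tubulin, mitochondrial-mass and membrane-permeability phenotypes are per cents of cells with healthy nuclei. These cells were identified by CellPathfinder machine-learning gating of live cells that had been stained at seeding with Hoechst33342, BioTracker Green Microtubule Cytoskeleton Dye, MitoTracker Red and Annexin V Alexa Fluor 680 and imaged on a CQ1 microscope at 37°C and 5% CO2 after compound addition. The gating first set Hoechst high-intensity objects apart from normal cells, then split normal cells into healthy, pyknosed or fragmented nuclei, and pyknosed cells into mitotic or apoptotic.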

[1] = 12 h, 1 µM, compound concentration 1 uM
[2] = 12 h, 10 µM, compound concentration 10 uM
[3] = 24 h, 1 µM, compound concentration 1 uM
[4] = 24 h, 10 µM, compound concentration 10 uM
[5] = 48 h, 1 µM, compound concentration 1 uM
[6] = 48 h, 10 µM, compound concentration 10 uM

`COc1ccccc1N1CCN(C[C@@H](C(=O)NC(C)(C)C)c2ccccc2)CC1.Cl.Cl` was tested, and the “Population Apoptotic (%)” value [1] was 24% and 42%, the “Population Fragmented Nuclei (%)” value [1] was 7% and 4% and the “Population Healthy Nuclei (%)” value [1] was 77% and 76%. The “Population Hoechst High Intensity Objects (%)” value [1] was 7% and 6%, the “Population Membrane Permeable-Phenotype (%)” value [1] was 0% and the “Population Mitochondria Different-Phenotype (%)” value [1] was 48% and 77%. The “Population Mitotic Cells (%)” value [1] was 75% and 57%, the “Population Normal (%)” value [1] was 92% and 93% and the “Population Pyknosed Nuclei (%)” value [1] was 14% and 19%. The “Population Tubulin-Different-Phenotype (%)” value [1] was 47% and 35%, the “Total Cell Count” value [1] was 434 and 300 and the “Population Apoptotic (%)” value [2] was 62% and 58%. The “Population Fragmented Nuclei (%)” value [2] was 7% and 5%, the “Population Healthy Nuclei (%)” value [2] was 69% and the “Population Hoechst High Intensity Objects (%)” value [2] was 7% and 16%. For the same compound, the “Population Membrane Permeable-Phenotype (%)” value [2] was 0%, the “Population Mitochondria Different-Phenotype (%)” value [2] was 88% and 79% and the “Population Mitotic Cells (%)” value [2] was 37% and 41%. For the same compound, the “Population Normal (%)” value [2] was 92% and 83%, the “Population Pyknosed Nuclei (%)” value [2] was 23% and 25% and the “Population Tubulin-Different-Phenotype (%)” value [2] was 74% and 59%. The “Total Cell Count” value [2] was 333 and 231, the “Population Apoptotic (%)” value [3] was 19% and 34% and the “Population Fragmented Nuclei (%)” value [3] was 8% and 11%. For the same compound, the “Population Healthy Nuclei (%)” value [3] was 81% and 76%, the “Population Hoechst High Intensity Objects (%)” value [3] was 4% and 6% and the “Population Membrane Permeable-Phenotype (%)” value [3] was 0%. The “Population Mitochondria Different-Phenotype (%)” value [3] was 31% and 54%, the “Population Mitotic Cells (%)” value [3] was 80% and 65% and the “Population Normal (%)” value [3] was 95% and 93%. The “Population Pyknosed Nuclei (%)” value [3] was 9% and 11%, the “Population Tubulin-Different-Phenotype (%)” value [3] was 29% and 28% and the “Total Cell Count” value [3] was 563 and 387. For the same compound, the “Population Apoptotic (%)” value [4] was 45% and 66%, the “Population Fragmented Nuclei (%)” value [4] was 8% and the “Population Healthy Nuclei (%)” value [4] was 68% and 76%. For the same compound, the “Population Hoechst High Intensity Objects (%)” value [4] was 7% and 14%, the “Population Membrane Permeable-Phenotype (%)” value [4] was 0% and the “Population Mitochondria Different-Phenotype (%)” value [4] was 77% and 73%. For the same compound, the “Population Mitotic Cells (%)” value [4] was 54% and 33%, the “Population Normal (%)” value [4] was 92% and 85% and the “Population Pyknosed Nuclei (%)” value [4] was 23% and 15%. For the same compound, the “Population Tubulin-Different-Phenotype (%)” value [4] was 61% and 48%, the “Total Cell Count” value [4] was 377 and 251 and the “Population Apoptotic (%)” value [5] was 22% and 38%. For the same compound, the “Population Fragmented Nuclei (%)” value [5] was 13% and 10%, the “Population Healthy Nuclei (%)” value [5] was 78% and 80% and the “Population Hoechst High Intensity Objects (%)” value [5] was 2% and 6%. The “Population Membrane Permeable-Phenotype (%)” value [5] was 1% and 0%, the “Population Mitochondria Different-Phenotype (%)” value [5] was 19% and 37% and the “Population Mitotic Cells (%)” value [5] was 77% and 61%. For the same compound, the “Population Normal (%)” value [5] was 97% and 93%, the “Population Pyknosed Nuclei (%)” value [5] was 8% and 9% and the “Population Tubulin-Different-Phenotype (%)” value [5] was 18% and 20%. For the same compound, the “Total Cell Count” value [5] was 908 and 480, the “Population Apoptotic (%)” value [6] was 50% and 62% and the “Population Fragmented Nuclei (%)” value [6] was 14% and 10%. For the same compound, the “Population Healthy Nuclei (%)” value [6] was 72% and 76%, the “Population Hoechst High Intensity Objects (%)” value [6] was 6% and 5% and the “Population Membrane Permeable-Phenotype (%)” value [6] was 0%. For the same compound, the “Population Mitochondria Different-Phenotype (%)” value [6] was 59% and 58%, the “Population Mitotic Cells (%)” value [6] was 49% and 37% and the “Population Normal (%)” value [6] was 93% and 94%. For the same compound, the “Population Pyknosed Nuclei (%)” value [6] was 13%, the “Population Tubulin-Different-Phenotype (%)” value [6] was 44% and 36% and the “Total Cell Count” value [6] was 467 and 375.

With `CC(C)(O)C(=O)N1CCN(c2ccc(C(F)(F)F)c(C3=C(c4c[nH]c5ccccc45)C(=O)NC3=O)c2)CC1` the “Population Apoptotic (%)” value [1] was 33% and 46%, the “Population Fragmented Nuclei (%)” value [1] was 4% and 5% and the “Population Healthy Nuclei (%)” value [1] was 78% and 76%. The “Population Hoechst High Intensity Objects (%)” value [1] was 8% and 7%, the “Population Membrane Permeable-Phenotype (%)” value [1] was 0% and the “Population Mitochondria Different-Phenotype (%)” value [1] was 43% and 58%. The “Population Mitotic Cells (%)” value [1] was 66% and 53%, the “Population Normal (%)” value [1] was 91% and 92% and the “Population Pyknosed Nuclei (%)” value [1] was 16% and 17%. The “Population Tubulin-Different-Phenotype (%)” value [1] was 28% and 30%, the “Total Cell Count” value [1] was 381 and 293 and the “Population Apoptotic (%)” value [2] was 51% and 72%. The “Population Fragmented Nuclei (%)” value [2] was 4% and 3%, the “Population Healthy Nuclei (%)” value [2] was 74% and 75% and the “Population Hoechst High Intensity Objects (%)” value [2] was 10% and 7%. For the same compound, the “Population Membrane Permeable-Phenotype (%)” value [2] was 0%, the “Population Mitochondria Different-Phenotype (%)” value [2] was 61% and 90% and the “Population Mitotic Cells (%)” value [2] was 48% and 27%. For the same compound, the “Population Normal (%)” value [2] was 89% and 92%, the “Population Pyknosed Nuclei (%)” value [2] was 20% and 21% and the “Population Tubulin-Different-Phenotype (%)” value [2] was 62% and 63%. The “Total Cell Count” value [2] was 338 and 203, the “Population Apoptotic (%)” value [3] was 33% and 29% and the “Population Fragmented Nuclei (%)” value [3] was 8% and 5%. For the same compound, the “Population Healthy Nuclei (%)” value [3] was 74% and 79%, the “Population Hoechst High Intensity Objects (%)” value [3] was 5% and the “Population Membrane Permeable-Phenotype (%)” value [3] was 0%. For the same compound, the “Population Mitochondria Different-Phenotype (%)” value [3] was 32% and 48%, the “Population Mitotic Cells (%)” value [3] was 66% and 70% and the “Population Normal (%)” value [3] was 94%. For the same compound, the “Population Pyknosed Nuclei (%)” value [3] was 17% and 14%, the “Population Tubulin-Different-Phenotype (%)” value [3] was 19% and the “Total Cell Count” value [3] was 469 and 335. For the same compound, the “Population Apoptotic (%)” value [4] was 45% and 66%, the “Population Fragmented Nuclei (%)” value [4] was 6% and 2% and the “Population Healthy Nuclei (%)” value [4] was 71%. For the same compound, the “Population Hoechst High Intensity Objects (%)” value [4] was 4% and 7%, the “Population Membrane Permeable-Phenotype (%)” value [4] was 1% and 0% and the “Population Mitochondria Different-Phenotype (%)” value [4] was 48% and 84%. The “Population Mitotic Cells (%)” value [4] was 54% and 34%, the “Population Normal (%)” value [4] was 95% and 92% and the “Population Pyknosed Nuclei (%)” value [4] was 22% and 25%. For the same compound, the “Population Tubulin-Different-Phenotype (%)” value [4] was 43% and 60%, the “Total Cell Count” value [4] was 387 and 212 and the “Population Apoptotic (%)” value [5] was 25% and 27%. For the same compound, the “Population Fragmented Nuclei (%)” value [5] was 9% and 10%, the “Population Healthy Nuclei (%)” value [5] was 79% and the “Population Hoechst High Intensity Objects (%)” value [5] was 2% and 5%. The “Population Membrane Permeable-Phenotype (%)” value [5] was 0%, the “Population Mitochondria Different-Phenotype (%)” value [5] was 21% and 29% and the “Population Mitotic Cells (%)” value [5] was 74% and 72%. For the same compound, the “Population Normal (%)” value [5] was 97% and 94%, the “Population Pyknosed Nuclei (%)” value [5] was 10% and the “Population Tubulin-Different-Phenotype (%)” value [5] was 14% and 15%. For the same compound, the “Total Cell Count” value [5] was 780 and 571, the “Population Apoptotic (%)” value [6] was 54% and 78% and the “Population Fragmented Nuclei (%)” value [6] was 8% and 9%. The “Population Healthy Nuclei (%)” value [6] was 71%, the “Population Hoechst High Intensity Objects (%)” value [6] was 8% and the “Population Membrane Permeable-Phenotype (%)” value [6] was 0%. The “Population Mitochondria Different-Phenotype (%)” value [6] was 53% and 71%, the “Population Mitotic Cells (%)” value [6] was 45% and 21% and the “Population Normal (%)” value [6] was 91%. For the same compound, the “Population Pyknosed Nuclei (%)” value [6] was 19%, the “Population Tubulin-Different-Phenotype (%)” value [6] was 25% and 40% and the “Total Cell Count” value [6] was 467 and 227.
